High-throughput results deposited in PubChem by The Scripps Research Institute Molecular Screening Center.
TAAR1 antagonist: antagonists of human TAAR1. Q96RJ0. CHO RD-HGA16 TAAR1, Fluo-8 calcium fluorescence, antagonist. inhibition, % at 3 µM. 360,000 compounds, 1.5% hits. AID 624466;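 active = inhibition above a per-plate cutoff, the mean inhibition of test compounds on that plate plus 3 SD, cut at about 49% in these data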
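Assay system: RD-HGA16 CHO cells with stable hTAAR1 and Gα16 / Reagent: EC80 β-phenethylamine stimulus / Doses: 3 µM, single point / Timing: dye loading 75 min at 37 °C, then 30 min room temperature / Measured by: Fluo-8 intracellular calcium dye fluorescence, real-time kinetic reads / Controls: vehicle wells and EC80 agonist wells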
V1R ag counter: counter-screen for oxytocin receptor agonists: human V1a receptor agonists; P37288; CHO-V1R cells, Fluo-8 calcium fluorescence, agonist mode; 0% DMSO, 100% 3 nM vasopressin; activation, % at 3 µM; 320,000 compounds, 0.25% hits;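 active = activation above the mean activation of all tested compounds plus 3 SD, per screening run, cut at about 20% in these data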;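 also: signal is peak over basal fluorescence ratio across a 100 second FLIPR read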
Target sequence (P37288 whole entry, looked up): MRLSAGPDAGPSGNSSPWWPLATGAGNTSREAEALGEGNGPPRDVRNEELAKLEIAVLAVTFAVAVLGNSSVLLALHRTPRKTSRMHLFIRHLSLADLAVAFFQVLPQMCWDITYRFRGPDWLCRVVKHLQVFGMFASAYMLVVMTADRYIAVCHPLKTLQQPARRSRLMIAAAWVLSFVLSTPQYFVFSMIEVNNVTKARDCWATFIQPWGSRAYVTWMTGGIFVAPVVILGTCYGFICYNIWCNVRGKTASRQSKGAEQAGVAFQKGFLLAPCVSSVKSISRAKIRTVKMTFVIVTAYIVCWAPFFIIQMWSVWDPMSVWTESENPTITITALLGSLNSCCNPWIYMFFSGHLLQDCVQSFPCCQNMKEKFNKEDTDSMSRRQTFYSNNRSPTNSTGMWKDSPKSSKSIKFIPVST
TAAR1 agonist: agonists of human TAAR1; AID 624467; activation, % at 3 µM; CHO RD-HGA16 TAAR1, Fluo-8 calcium fluorescence; vehicle wells 0%, saturating PEA agonist 100%; 360,000 compounds, 0.99% hits; Q96RJ0;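 active = activation above the mean activation of all test compounds in the run plus 3 SD, cut at about 38% in these data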
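Signal – calcium-sensitive Fluo-8 signal, excitation 470-495, emission 515-575 nm · System – RD-HGA16 (CHO) cells co-expressing Gα16 and hTAAR1 · Incubation – 17-24 h seeding, 75 min 37 °C dye, 30 min RT · Compound dosing – 3 µM single concentration · Repeats – no replicates (n 1)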
OXTR agonist: human OXTR agonism. AID 2435. activation, % at 3 µM. 320,000 compounds, 0.32% hits. CHO-OTR cells, Fluo-8 calcium fluorescence; normalized: DMSO 0%, oxytocin 100%. P30559;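 active = activation above the mean of all tested compounds plus 3 SD, cutoff set per screening run, cut at about 20% in these data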;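 also: peak over basal fluorescence ratio from a 100 s FLIPR kinetic read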
Target sequence (P30559 whole entry, looked up): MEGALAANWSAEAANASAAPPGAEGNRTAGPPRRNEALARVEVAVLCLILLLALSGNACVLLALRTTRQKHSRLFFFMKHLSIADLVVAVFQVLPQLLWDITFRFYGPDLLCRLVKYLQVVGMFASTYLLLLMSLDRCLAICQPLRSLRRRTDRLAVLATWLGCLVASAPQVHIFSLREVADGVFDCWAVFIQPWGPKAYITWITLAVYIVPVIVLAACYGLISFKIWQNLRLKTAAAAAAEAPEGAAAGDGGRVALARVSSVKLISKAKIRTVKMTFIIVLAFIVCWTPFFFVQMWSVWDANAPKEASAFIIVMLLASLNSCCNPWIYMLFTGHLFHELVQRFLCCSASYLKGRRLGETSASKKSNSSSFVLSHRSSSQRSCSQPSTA
OXTR potentiator: potentiates the human oxytocin receptor response; CHO-OTR cells, Fluo-8 calcium fluorescence, potentiator mode; 0% = oxytocin EC15, 100% = EC100; activation, % at 3 µM; 320,000 compounds, 0.061% hits; AID 2445;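 active = activation above that plate's cutoff, the mean activation of tested compounds plus 3 SD, cut at about 6.6% in these data, passing the limit was not always enough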
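System: human OTR in CHO cells / Also added: sub-maximal oxytocin, roughly EC15 / Control set: EC15 oxytocin low, 75 nM oxytocin high / Schedule: 6 min compound pre-incubation at room temperature, 100 s kinetic read / Compound: single-point 3.0 µM / Replication: singlicate / Technique: Fluo-8 calcium dye fluorescence / Read-out basis: % activation of max/min ratio relative to oxytocin controls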
nonsel antag count: nonselective antagonism, TAAR1 counter-screen. shares compounds with TAAR1 antagonist. counterscreen cell line, calcium fluorescence, antagonist mode. inhibition, % at 3 µM. 2,400 compounds, 77% hits. AID 651780; in the data active = inhibition above about 22%;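 also: CHO-Ga16 host cells stimulated with ATP at an EC80 level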
TAAR1 antag conf: confirmation of human TAAR1 antagonists. shares compounds with TAAR1 antagonist. 2,400 compounds, 40% hits. TAAR1-expressing cells, fluorescence antagonist read-out. inhibition, % at 3 µM. AID 651785; in the data active = inhibition above about 49%;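 also: CHO-Ga16 host cells challenged with agonist PEA near its EC80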
Ga16 nonsel ag: nonselective Ga16 agonism, counter-screen. shares compounds with TAAR1 antagonist. Ga16-expressing cells, calcium fluorescence, agonist counterscreen. activation, % at 3 µM. 2,400 compounds, 18% hits. AID 651953; in the data active = activation above about 12%
TAAR1 ag count: counter-screen for human TAAR1 antagonists: TAAR1 agonists | shares compounds with TAAR1 antagonist | 2,400 compounds, 2% hits | activation, % at 3 µM | hTAAR1 cell line, fluorescence activation, agonist mode; in the data active = activation above about 37%;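 also: CHO cells stably expressing TAAR1 with calcium dye readout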
Hits are given with their value; 0 = inactive; - = not tested or not shown. Only some compounds are listed: those with a hit (about 2.3% of all), similar ones and a draw of the others.

SMILES | TAAR1 antagonist | V1R ag counter | TAAR1 agonist | OXTR agonist | OXTR potentiator | nonsel antag count | TAAR1 antag conf | Ga16 nonsel ag | TAAR1 ag count
CC(C)OCCCNC(=O)c1cc(-c2cccs2)nc2ccccc12 | 57 | 0 | 0 | 0 | 0 | 31 | 0 | 0 | 0
COC(=O)c1sc(NC(=S)NC(=O)c2ccccc2)nc1C | 0 | 0 | 0 | 0 | 0 | - | - | - | -
C=CCn1c(CCCNC(=O)C(C)(C)C)nc2ccccc21 | 0 | 0 | 0 | 0 | 0 | - | - | - | -
COc1ccc(N(C(=O)CNC(=O)c2cccs2)C(C(=O)NC2CCCC2)c2cccnc2)cc1 (stereo unspecified) | 0 | 0 | 0 | 0 | 0 | - | - | - | -
Nc1ccn([C@@H]2O[C@H](CNCc3cccc4c3sc3ccccc34)[C@@H](O)[C@H]2O)c(=O)n1 | 0 | - | 0 | - | - | - | - | - | -
Cc1ccc(C(=O)NC(=S)NCc2ccccc2)cc1Br | 0 | 0 | 0 | 0 | 0 | - | - | - | -
O=C(Nc1ccc(N2CCN(C(=O)c3ccco3)CC2)cc1)c1ccc2c(c1)OCO2 | 0 | 0 | 0 | 0 | 0 | - | - | - | -
Cn1c(SCC(=O)NCC2CCCO2)nc2c(c1=O)SCC2 (stereo unspecified) | 0 | 0 | 0 | 0 | 0 | - | - | - | -
O=C(CN1c2ccccc2Sc2ccccc21)NNC(=O)Nc1cccc(Cl)c1 | 58 | 0 | 0 | 0 | 0 | 0 | 0 | 0 | 0
CC(=O)c1ccc(N2CCN(C(=O)c3cc4c(-c5ccccc5F)nn(C)c4s3)CC2)cc1 | 55 | 0 | 0 | 0 | 0 | 26 | 0 | 0 | 0
O=C(NCCN1C(=O)S/C(=C\c2ccc(F)cc2)C1=O)c1cccc(S(=O)(=O)N2CCOCC2)c1 | 70 | 0 | 0 | 0 | 0 | 43 | 60 | 15 | 0
COC(=O)c1ccccc1NC(=S)N(Cc1ccc2c(c1)OCO2)Cc1cc2cc(OC)ccc2[nH]c1=O | 53 | 0 | 0 | 0 | 0 | 0 | 0 | 0 | 0
CCCC(NC(=O)CCc1c(C)c2cc3c(-c4ccccc4)coc3cc2oc1=O)C(=O)O (stereo unspecified) | 0 | 0 | 0 | 0 | 0 | - | - | - | -
COc1ccc(NC(=O)C2(C)CCN2C(=O)CC2CCCC2)cc1OC (stereo unspecified) | 0 | - | 0 | - | - | - | - | - | -
CCc1cc(=O)oc2cc(C)cc(OCC(=O)NCCc3c[nH]c4ccccc34)c12 | 69 | 0 | 0 | 0 | 0 | 29 | 0 | 0 | 0
CC(NS(=O)(=O)c1ccc(Cl)cc1)C(=O)N1CCOCC1 (stereo unspecified) | 0 | 0 | 0 | 0 | 0 | - | - | - | -
Cc1ccc(NC(=O)N2CC(C)OC(C)C2)cc1[N+](=O)[O-] (stereo unspecified) | 0 | - | 0 | - | - | - | - | - | -
Cc1nc2ccccc2c2oc(C(=O)NCC3COc4ccccc4O3)cc12 (stereo unspecified) | 54 | 0 | 0 | 0 | 0 | 35 | 0 | 0 | 0
Cc1nn(-c2ccccn2)c2nc(-c3cccs3)cc(C(=O)NCc3ccco3)c12 | 60 | 0 | 0 | 0 | 0 | 32 | 49 | 0 | 0
O=C(O)C1CCCCC1C(=O)NCCc1ccncc1 (stereo unspecified) | 0 | 0 | 0 | 0 | 0 | - | - | - | -
CCCS(=O)(=O)c1c(S(=O)(=O)CCC)c2c3ccccc3ccn2c1C(=O)OC | 49 | 0 | 0 | 0 | 0 | 0 | 0 | 0 | 0
CCOCCCNC(=O)c1cc(-c2ccc(Br)s2)nc2ccccc12 | 0 | 0 | 0 | 0 | 0 | - | - | - | -
CCOC(=O)C1=C(COC(=O)/C=C/c2ccccc2)NC(=O)NC1C (stereo unspecified) | 63 | 0 | 0 | 0 | 0 | 25 | 0 | 0 | 0
O=C(/C=C/c1ccccc1)NC(=S)Nc1ccc(CN2CCOCC2)cc1 | 58 | 0 | 0 | 0 | 0 | 41 | 0 | 0 | 0
COc1ccccc1CNc1nc(NCc2cccs2)nc2ccsc12 | 76 | - | 0 | - | - | 62 | 80 | 34 | 49
SMILES | TAAR1 antagonist | V1R ag counter | TAAR1 agonist | OXTR agonist | OXTR potentiator | nonsel antag count | TAAR1 antag conf | Ga16 nonsel ag | TAAR1 ag count
Clc1ccc(-c2nsc(N3CCOCC3)n2)c(Cl)c1 | 0 | 0 | 0 | 0 | 0 | - | - | - | -
O=C(N/N=C/c1ccc[nH]1)c1ccc(COc2cccc3cccnc23)cc1 | 0 | 0 | 0 | 0 | 0 | - | - | - | -
COc1ccccc1N1CCN(Cc2cc(=O)oc3ccccc23)CC1 | 0 | - | 0 | - | - | - | - | - | -
CCOC(=O)[C@]12CCCC=C1N(Cc1cccc3ccccc13)C(=O)[C@H](CC(=O)N1CCN(C(=O)C3CC3)CC1)C2 | 0 | - | 0 | - | - | - | - | - | -
O=C(/C=C/c1ccccc1)Nc1ccc(N2CCCCC2)cc1 | 69 | 0 | 0 | 0 | 0 | 30 | 65 | 28 | 61
COc1cc(OC)c(C(=O)OCC(=O)c2ccc3c(c2)NC(=O)CO3)cc1OC | 0 | 0 | 0 | 0 | 0 | - | - | - | -
COc1ccc(C(=O)Oc2cccc(Nc3ncnc4ccccc34)c2)cc1OC | 69 | 0 | 0 | 0 | 0 | 43 | 54 | 12 | 0
COC(=O)C1=C(C)N(Cc2ccccc2)C(=NCc2ccccc2)N[C@H]1c1ccccc1 | 0 | 0 | 0 | 0 | 0 | - | - | - | -
COC(=O)c1ccc(CN2C(=O)NC3(CCC(C)CC3)C2=O)cc1 (stereo unspecified) | 0 | 0 | 0 | 0 | 0 | - | - | - | -
O=C(NCc1ccc(F)cc1)c1cc(-c2ccncc2)nc2ccccc12 | 0 | 0 | 0 | 0 | 0 | - | - | - | -
CC(C)(C)OC(=O)N1CCC(C(=O)Nc2ccc(C(=O)NCCc3ccccc3)cc2)CC1 | 0 | - | 0 | - | - | - | - | - | -
Cc1[nH]nc2ncc(C(=O)c3cc(F)ccc3O)cc12 | 0 | 0 | 0 | 0 | 0 | - | - | - | -
O=C(NCc1ccco1)c1cc(-c2cccs2)nc2ccccc12 | 62 | 0 | 0 | 0 | 0 | 27 | 0 | 0 | 0
O=C(Nc1ccc(F)c(Cl)c1)NC1CC1 | 104.8 | 0 | 0 | 0 | 0 | 0 | 0 | 0 | 0
O=C(COc1ccccc1)N(Cc1cccc(F)c1)C1CCS(=O)(=O)C1 (stereo unspecified) | 0 | 0 | 0 | 0 | 0 | - | - | - | -
O=C(NCCCc1ccccc1)c1cccc(NC(=O)C2CCCC2)c1 | 0 | - | 0 | - | - | - | - | - | -
O=C(Cc1c[nH]c2ccccc12)Nc1ccc(Nc2cccnc2)c(-c2cccc(Cl)c2)c1 | 72 | - | 0 | - | - | 29 | 0 | 0 | 0
